Screens (PubChem)
L major viab – Leishmania major promastigote growth inhibition, primary screen | inhibition, % at 10 µM | actives 9% (n = 200,000) | Leishmania major promastigotes, resazurin fluorescence viability; in the data active = inhibition above about 50%;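 also: promastigotes grown with compound for 44 hours at 28 °C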
RAM inhibit – inhibitors of the yeast RAM network, primary screen, dse1pr::URA3 reporter, 5-FOA selection; S. cerevisiae dse1pr::URA3 reporter, 5-FOA growth OD615, 2 d; analog-sensitive cbk1-as2 kinase mutant strain; inhibition, % at 50 µM; actives 1.8% (n = 190,000); AID 868, 2007;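 active = inhibition above a set limit, 3 SD over mean compound inhibition, cut at about 8.4% in these data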;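 also: 0% = DMSO-only wells with no growth and 100% = 10 µM 1-NA-PP1 full growth; inhibition rescues growth on 5-FOA so higher OD means more RAM inhibition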
ABCB1 inh – ABCB1 efflux pump inhibitors, primary screen, cell-based, multiplex, flow cytometry, ABCG2 counter-screen; actives 0.067% (n = 190,000); inhibition, % at 6.6 µM; CCRF-Adr cells, JC-1 efflux; in the data active = inhibition above about 40%;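 also: 0% = vehicle and 100% = reference inhibitor; higher value means more JC-1 retained so stronger ABCB1 efflux block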
ABCG2 block – ABCG2 efflux pump inhibitors, primary screen, multiplex with ABCB1, IgMXP3 cells, flow cytometry; JC-1 efflux; inhibition, % at 6.6 µM; actives 0.1% (n = 190,000);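 active = inhibition above 80%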;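 also: 0% = DMSO and 100% = nicardipine control wells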
Target sequence (Q9UNQ0 whole entry, looked up): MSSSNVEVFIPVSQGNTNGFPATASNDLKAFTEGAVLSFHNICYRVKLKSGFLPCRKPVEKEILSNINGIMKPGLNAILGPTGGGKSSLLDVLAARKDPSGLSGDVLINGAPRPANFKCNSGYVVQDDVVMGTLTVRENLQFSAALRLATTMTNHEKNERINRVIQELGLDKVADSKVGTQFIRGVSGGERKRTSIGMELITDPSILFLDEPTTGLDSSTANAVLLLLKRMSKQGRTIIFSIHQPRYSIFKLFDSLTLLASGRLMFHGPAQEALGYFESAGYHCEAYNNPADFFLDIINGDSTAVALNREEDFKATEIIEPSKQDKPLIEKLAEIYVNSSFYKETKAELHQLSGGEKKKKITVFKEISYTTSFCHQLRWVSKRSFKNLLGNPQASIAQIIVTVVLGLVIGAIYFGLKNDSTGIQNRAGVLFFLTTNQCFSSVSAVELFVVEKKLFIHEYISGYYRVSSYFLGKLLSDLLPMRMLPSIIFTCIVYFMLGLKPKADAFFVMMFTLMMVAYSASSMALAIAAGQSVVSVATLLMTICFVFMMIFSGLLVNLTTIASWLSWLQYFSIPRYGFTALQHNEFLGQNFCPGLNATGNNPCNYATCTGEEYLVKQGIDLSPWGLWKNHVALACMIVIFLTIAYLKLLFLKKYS
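Assay system – ABCG2 IgMXP3 and barcoded ABCB1 CCRF-Adr cell mix · Input – 3 million cells/mL in well · Reagent – JC-1 fluorescent substrate · Compound – single test compound dose, 6.6 µM final · Timing – 10 min exposure at 25 °C with rotation, no wash · Detection – flow cytometry of retained JC-1 fluorescence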
WT yeast gro inh – growth inhibition of WT strain, primary screen, mitochondrial fusion inhibitor project, WT and mutant strains, chemical genetic. mitochondrial fusion phenotypic screen. inhibition, % at 10 µM. actives 2.1% (n = 190,000); in the data active = inhibition above about 58%; tested in S. cerevisiae
RAM 5-FOA – 5-FOA growth of efflux-deficient control yeast, dose response, counter-screen for RAM network inhibitor project, S. cerevisiae, OD615; shares compounds with RAM inhibit; max inhibition, %; AID 1305, 2008; S. cerevisiae efflux-deficient reporter strain, 5-FOA growth OD615, 2 days; 1,200 tested, under 10 active; call rule not given here;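 also: plate controls were vehicle for no effect and reference inhibitor for full effect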
Active calls of the source: *; x = not tested or not shown. An excerpt weighted towards active compounds, which were near 12% of everything screened.

SMILES	L major viab	RAM inhibit	ABCB1 inh	ABCG2 block	WT yeast gro inh	RAM 5-FOA
O=C(Cn1c(=O)n(-c2ccc(F)cc2)c(=O)c2sccc21)c1ccccc1	-7	1	0	0	-9	x
CCOc1ccc(S(=O)(=O)N2CCN(c3ccccc3F)CC2)c2cccnc12	4	0	1	6	16	x
COc1ccc(/C=C/C(=O)OCc2csc(-c3ccccc3)n2)cc1OC	39	16*	1	6	26	2
O=C(O)c1ccc2c(=O)[nH]c(CCl)nc2c1	-8	1	2	5	-5	x
Cc1cc(C)c(NC(=O)/C(=C/c2ccccc2)c2ccccc2)c(C)c1	98*	13*	3	11	15	3
CCn1c(=S)[nH]c2scc(-c3cccs3)c2c1=O	-6	4	-1	-2	25	x
O=C(Nc1ccccc1)c1cc2ccccc2o1	3	0	1	6	34	x
CCCSc1ccc(-c2nn(-c3ccccc3)cc2/C=C(/C#N)C(=O)NCCCOC)cc1	86*	16*	1	0	-5	2
CCCCn1nnc(NC(=S)NC(=O)c2ccc(-c3cccc(Cl)c3Cl)o2)n1	-6	13*	0	3	78*	5
CCOc1ccccc1NC(=S)NC(=O)CCCOc1ccc(Cl)cc1Cl	-2	12*	0	0	37	2
Cc1nn(C(C)C(=O)N2CCOCC2)c(C)c1[N+](=O)[O-] (stereo not drawn)	-5	0	0	-1	-3	x
COc1ccccc1NS(=O)(=O)c1cc(NC(=O)C(C)C)ccc1N1CCCCC1	30	3	0	-2	9	x
O=C(O)COc1ccc(/C=N/n2c(COc3ccccc3)nc3ccccc3c2=O)cc1	-5	13*	-1	16	-5	3
Cc1ccc(C(=O)NCC(=O)NCC(=O)OCc2ccc(F)cc2)cc1	0	0	0	-1	3	x
CCOc1cc(CNc2ccc(CNc3ncn[nH]3)cc2)ccc1OCc1ccccc1	21	12*	-1	-6	-4	7
CC1CCCCN1S(=O)(=O)c1ccc(S(=O)(=O)N(Cc2ccccc2)Cc2ccco2)cc1 (stereo not drawn)	69*	14*	1	2	0	3
Fc1ccc(N2CCN(c3nc(-c4ccco4)cc(C(F)(F)F)n3)CC2)cc1	-2	14*	0	1	8	4
CC(C)CC1=NN2C(=N)/C(=C\c3coc4ccccc4c3=O)C(=O)N=C2S1	-11	14*	1	6	15	2
CCOc1ccc(S(=O)(=O)N(C)c2ccc(OCC(=O)OCc3c(C)noc3C)cc2)cc1	0	12*	2	11	-9	2
CC(=O)Nc1nc(SCC(=O)Nc2nnc(C)s2)[nH]c(=O)c1NC(=O)c1cccs1	-3	3	0	5	-9	x
Cc1ccc(C(=O)NN2C(=O)C3C4c5ccccc5C(c5ccccc54)C3C2=O)cc1 (stereo not drawn)	4	3	0	1	5	x
CC1=C(C(=O)OCC(C)C)[C@]23C(=O)c4ccccc4[C@@]2(O1)OC(N)=C3C#N	14	2	1	2	15	x
Cc1ccc(SCCC(=O)OC(C(=O)NC(N)=O)C(C)C)cc1 (stereo not drawn)	11	5	3	5	-5	x
CC(C)(C)OC(=O)COc1cc(O)c2c(=O)cc(-c3ccccc3)oc2c1	-4	12*	1	25	9	2
CCCCOC(=O)c1ccc(NC(=O)c2c(Cl)ccc(Cl)c2OC)cc1	2	18*	3	27	44	3
SMILES	L major viab	RAM inhibit	ABCB1 inh	ABCG2 block	WT yeast gro inh	RAM 5-FOA
CCN(CC)S(=O)(=O)c1cccc(-c2nnc(SCCOc3ccccc3C)o2)c1	-2	12*	0	2	6	2
CC(C)=CCc1c2c(c3occ(-c4ccc(O)cc4)c(=O)c3c1O)C=CC(C)(C)O2	12	17*	0	0	54	4
O=c1c(-c2nnc(SCc3ccc(Cl)cc3Cl)o2)cccn1Cc1ccccc1	4	12*	5	62	50	1
CCSc1ccc(-c2nn(-c3ccccc3)cc2/C=C(/C#N)C(=O)NCCCOC)cc1	5	17*	-1	-9	-3	5
CCC(C(=O)Nc1ccsc1C(=O)OC)c1ccccc1 (stereo not drawn)	1	17*	1	2	-7	3
COc1cc(N/N=C/c2ccc(N(C)C)cc2)ncn1	-1	1	0	0	7	x
Nc1nc(SCC(=O)NCc2ccc(F)cc2)[nH]c(=O)c1NC(=O)c1ccc(Cl)cc1	-10	12*	0	-2	-7	1
COc1cccc(Cn2cnc3c(N)c(C)c(C)cc32)c1	8	0	2	8	-9	x
C/C(=N/OC(=O)C1CC12CCC2)c1ccc(Br)cc1 (stereo not drawn)	-1	2	2	28	30	x
CN(C)C(CNc1ccc([N+](=O)[O-])cc1C#N)c1ccccc1 (stereo not drawn)	15	3	2	9	14	x
CCOC(=O)c1c(-c2cccc([N+](=O)[O-])c2)csc1NC(=O)CCCOc1ccccc1OC	2	15*	2	3	2	2
O=C(NCc1ccccn1)C(C(=O)c1cccc([N+](=O)[O-])c1)n1cc(Cl)ccc1=O (stereo not drawn)	15	2	0	2	-7	x
CC(c1ccccc1F)n1cc(C(=O)NCCc2ccco2)nn1 (stereo not drawn)	-6	3	0	2	8	x
CCN(CC)S(=O)(=O)c1cccc(-c2nnc(SCCOc3ccccc3)o2)c1	4	13*	1	4	11	3
CNc1nc(C)cc(C)c1S(=O)(=O)c1ccc(C)cc1	32	2	0	0	7	x
O=C(NCCn1cc(SCc2ccccc2)c2ccccc21)c1ccccc1F	27	15*	1	15	38	2
COc1cccc(-n2nnnc2SCC(=O)N2CCCc3ccccc32)c1	14	3	3	17	2	x
CCOC(=O)c1c(NC(=O)COC(=O)CCS(=O)(=O)c2ccc(C)cc2)sc(C)c1C	-1	14*	1	13	-11	3
O=C1C2CCCCC2C(=O)N1Cc1ccccc1 (stereo not drawn)	-5	2	0	1	-5	x
O=C(N/N=C1\CC2CC=CC12)c1ccc(COc2ccccc2)cc1 (stereo not drawn)	-9	0	1	6	-2	x
